# The list is not random: actives were taken first. Their share in the collection is about 1.5%.
# FLuc inhib CS = Photinus pyralis luciferase inhibition counter-screen. AID 1006. ATPLite firefly luciferase biochemical luminescence, 10 min. P08659. inhibition, % at 10 µM. 200,000 tested, 1.5% active;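 active means inhibition above about 50% when tested at 10 µM, limit read from the data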
# Target sequence (P08659 whole entry, looked up): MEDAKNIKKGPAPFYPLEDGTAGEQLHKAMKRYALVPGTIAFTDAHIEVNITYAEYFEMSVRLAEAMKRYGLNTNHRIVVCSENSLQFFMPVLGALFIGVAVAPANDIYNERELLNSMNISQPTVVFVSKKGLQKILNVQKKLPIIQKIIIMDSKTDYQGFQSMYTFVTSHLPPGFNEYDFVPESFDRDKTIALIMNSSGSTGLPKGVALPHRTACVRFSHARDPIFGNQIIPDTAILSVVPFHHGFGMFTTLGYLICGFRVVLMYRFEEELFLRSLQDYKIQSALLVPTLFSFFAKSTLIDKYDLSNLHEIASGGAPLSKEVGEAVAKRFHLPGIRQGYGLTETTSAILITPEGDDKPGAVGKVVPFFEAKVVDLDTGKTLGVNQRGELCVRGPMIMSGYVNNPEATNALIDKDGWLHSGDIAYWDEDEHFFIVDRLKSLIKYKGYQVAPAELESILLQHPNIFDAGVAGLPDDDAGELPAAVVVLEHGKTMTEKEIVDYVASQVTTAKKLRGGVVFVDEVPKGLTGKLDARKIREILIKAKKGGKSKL
# TRAIL sens C8 = caspase-8 TRAIL sensitization; NB7+C8 cells + TRAIL, ATPlite viability luminescence; inhibition (viability loss, TRAIL sensitization), % at 10 µM; 360,000 tested, 1% active; AID 624354;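 active means compounds causing at least 50% loss of cell viability in the single-dose screen, relative to plate controls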
# PPC-1+TRAIL kill = kills PPC-1 cancer cells in the presence of TRAIL; PPC-1 cells + TRAIL, ATPLite viability luminescence; cell killing (% activity), % at 4 µM or 5 µM; 220,000 tested, 0.41% active; AID 1443;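 active means cell killing above 50% in the first pass at 4 µM, then a duplicate retest at 5 µM averaging 50% or more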;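 further: plate controls were cells with TRAIL plus DMSO for no effect and medium-only wells lacking cells for full effect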
# FLuc act counter = firefly luciferase counter-screen for stimulation assays. P08659. 200,000 tested, under 10 active. ATPlite luciferase biochemical, luminescence, 10 min; 0 = ATP-free wells, 1 = DMSO control. activation factor at 10 µM. AID 1027;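 active means luciferase activation factor, scaled between plate controls, of at least 2 with compound at 10 µM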
#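 System: cell-free luciferase reagent; medium: PBS as buffer for the ATP substrate; doses: test compounds dosed from 2 mM stocks in 100% DMSO; incubation: 10 min, room temperature; measured by: luminescence from luciferase reaction; read-out: luciferase activation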
# Starred values were filed as active, the others as inactive; nt = no result given.
SMILES,FLuc inhib CS,TRAIL sens C8,PPC-1+TRAIL kill,FLuc act counter
CC(C)(C)C(Cn1ccnc1)NC(=O)c1ccc2nc(C3CC3)oc2c1 (configuration not stated),nt,1.9,nt,nt
CCOC(=O)C1(C)CCCN(C(=O)c2cccc(C(F)(F)F)c2)C1 (configuration not stated),nt,-18.1,nt,nt
C/C(N)=C(/C#N)C(=O)CSc1cc(C)c2cc(C)cc(C)c2n1,-2.2,-5.2,2.6,1
N#C/C(=N\Nc1ccc(F)cc1)C(=N)N1CCCCC1,54.8*,17.4,25.5,0.5
c1ccc(OCc2nc3ccccc3[nH]2)cc1,34.3,14.3,23.6,0.7
C/C(=N\NC(=O)c1ccn[nH]1)c1cn(C)nc1C,54.1*,26.9,5.1,0.5
Cc1cc(NC(=O)c2ccc3c(c2)OCCO3)no1,93.3*,86.6*,41.7,0.1
N#Cc1ccc(C#Cc2ccc3oc4ccccc4c(=O)c3c2)cc1,nt,1.9,nt,nt
O=C(NCc1ccc(F)cc1)C(=O)Nc1nc(C23CC4CC(CC(C4)C2)C3)cs1,0.5,15.5,33.2,1
CC1=C(C(=O)N2CCCCCC2)CC(CC(=O)NC(c2ccccc2)c2ccccc2)C(=O)N1Cc1ccccc1 (configuration not stated),nt,0.4,nt,nt
O=C1c2ccccc2C(=O)C1(CO)c1ccc(OC(F)F)cc1,nt,79.0*,nt,nt
CCOC(=O)[C@@H]1[C@H]2COc3ccccc3[C@H]2N2C(=O)N(c3cccc(F)c3)C(=O)[C@]12C,nt,-6.9,nt,nt
CCCc1ccc(-c2ccc(/C=C/C(=O)O)cc2)nc1,86.0*,85.5*,56.1*,0.1
N=C1S/C(=C\c2ccc(-c3cccc(Cl)c3)o2)C(=O)N1c1nccs1,-0.6,3.5,7.4,1
O=C1CCC(=O)N1c1nc2nc(-c3ccccc3)cc(=O)n2[nH]1,-5.6,-2.7,23.4,1.1
Cc1ccc(NC(=O)c2scc3c2CCCC3)cc1,75.1*,8.8,6.7,0.2
Oc1cccc(/C=N/NC(=S)Nc2cccnc2)c1O,47.2,55.5*,27.1,0.5
CC(=O)Oc1ccc(C(=O)NCCc2ccccc2)cc1,51.1*,6.8,19.5,0.5
CCOC(=O)c1cccc(NC(=O)c2ccc(N(C)C)cc2)c1,60.2*,47.5,27.7,0.4
CC1(Br)C(Sc2ccccc2[N+](=O)[O-])=Nc2ccccc21 (configuration not stated),nt,9.8,nt,nt
Cc1ccc(/C=N/NC(=O)c2ccccn2)s1,75.0*,41.3,45.7,0.3
NC(=O)c1ccc(NC(=O)COC(=O)c2ccc(Br)o2)cc1,nt,-8.4,nt,nt
CCCCCCn1c(=O)n2n(c1=O)[C@@H]1CN(S(=O)(=O)c3ccc(C)cc3)C[C@]1(O)[C@@H](OC(=O)NCc1ccco1)C2,nt,-11.8,nt,nt
CCOC(=O)c1cc(NC(=O)Nc2ccccc2Cl)c(C)nc1C,-5.7,-6.7,7.4,1.1
O=C(Nc1ccc(OCC(=O)N2CCOCC2)cc1)c1ccccc1F,nt,61.1*,nt,nt
SMILES,FLuc inhib CS,TRAIL sens C8,PPC-1+TRAIL kill,FLuc act counter
O=C(Cn1cnc2c(nnn2-c2cccc(Cl)c2)c1=O)NCc1ccccc1,-2.5,-1.8,15.0,1
COc1ccc(/C=C/c2noc(-c3ccccc3O)n2)cc1,54.0*,20.9,16.8,0.5
O=C(NCc1ccccn1)Nc1cccc(F)c1,nt,7.4,nt,nt
CNC(=O)NC(=O)CN1C(=O)NC2(CCOc3ccccc32)C1=O (configuration not stated),nt,-2.9,nt,nt
O=C(Nc1nnc(C2CC2)s1)c1cncc(Br)c1,nt,7.7,nt,nt
O=C(COC(=O)/C=C/C(=O)N1CCN(c2ccccc2)CC1)NC(c1ccccc1)c1ccccc1,6.7,-2.9,27.4,0.9
COc1cc(NC(=O)CSCC(=O)Nc2cc(OC)cc(OC)c2)cc(OC)c1,nt,nt,-4.4,nt
CCOCCCNC(=O)c1cn(CC)c2ccc(S(=O)(=O)N3CCCC3)cc2c1=O,nt,-9.3,nt,nt
CN(/N=C/c1ccncc1)c1cnc2ccccc2n1,56.4*,33.9,37.2,0.4
Cc1ccc(-c2nc(N/N=C/c3ccccc3[N+](=O)[O-])c3ccccc3n2)cc1,63.7*,89.0*,30.8,0.4
CCC(C)(C)C1CCc2[nH]nc(C(=O)N/N=C(\C)c3ccco3)c2C1 (configuration not stated),nt,32.2,21.8,nt
CCOc1ccc(-c2cc(C(=O)N3CCCC3)c3ccccc3n2)cc1,nt,64.3*,nt,nt
COc1ccc(-c2nn(-c3ccccc3)cc2/C=N/NC(=O)c2ccc(Br)o2)cc1,-4.5,69.3*,15.3,1
O=c1c2ccccc2oc2ccc(C#CC3(O)CCCCC3)cc12,nt,86.8*,nt,nt

# High-throughput results deposited in PubChem by Sanford-Burnham Center for Chemical Genomics.
